Compounds with a hit are over-represented: about 3.7% of the library has one in this group of screens.
Kir21 inh = inhibitors of mouse Kir2.1 inward-rectifier potassium channel | AID 1672, 2009 | HEK293-Kir2.1, FluxOR thallium flux fluorescence; hits give low values | actives 0.85% (n = 310,000) | B-score at 10 µM;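 active = fluorescence ratio B-score at or below minus 3 SD of library scores, with starting-brightness B-score within 2 SD, cut at about -4.2 in these data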;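 note: channel flux triggered by added potassium and thallium sulfate stimulus; B-score of peak minus minimum fluorescence over baseline after thallium stimulus; more negative B-score means stronger Kir2.1 block with less thallium influx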
KCNK9 block = KCNK9 potassium channel inhibitors, primary screen, HEK293 cells, thallium flux; Potassium channel subfamily K member 9 (Homo sapiens), Q9NPC2; FluxOR thallium flux fluorescence; hits give low values; B-score at 10 µM; actives 1.2% (n = 310,000); AID 488922, 2010;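 active = ratio B-score over 3 SD below the library mean, with starting fluorescence within 5 SD of its mean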;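 note: negative B-score means less thallium flux so channel inhibition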
Target sequence (Q9NPC2 whole entry, looked up): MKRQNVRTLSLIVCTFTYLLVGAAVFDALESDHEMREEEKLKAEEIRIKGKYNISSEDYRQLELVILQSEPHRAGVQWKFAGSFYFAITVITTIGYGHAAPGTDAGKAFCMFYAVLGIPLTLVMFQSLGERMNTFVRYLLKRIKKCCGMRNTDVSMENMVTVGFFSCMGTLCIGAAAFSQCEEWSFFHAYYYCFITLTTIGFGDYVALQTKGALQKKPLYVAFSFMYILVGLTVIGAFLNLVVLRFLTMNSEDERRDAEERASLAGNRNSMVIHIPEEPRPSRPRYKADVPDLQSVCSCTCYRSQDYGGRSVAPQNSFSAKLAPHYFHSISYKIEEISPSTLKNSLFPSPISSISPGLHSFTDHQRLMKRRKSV
KCNQ1 pot = potentiators or activators of KCNQ1 channel, primary screen, cell-based, thallium flux, high-throughput | actives 0.35% (n = 310,000) | Potassium voltage-gated channel subfamily KQT member 1 (Homo sapiens), P51787 | CHO-K1 KCNQ1, thallium flux FluxOR fluorescence; hits give high values | AID 2648, 2010 | B-score at 10 µM;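 active = fluorescence ratio B-score, a plate-corrected score, at least three library SD, with initial intensity B-score within 5 SD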
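Schedule – 37 °C overnight plating, 90-min dark dye load, 20-min compound pretreatment · System – stable KCNQ1 CHO-K1 line · Probe or stimulus – thallium- and potassium-containing depolarizing buffer · Measured by – kinetic FluxOR fluorescence, 10 s baseline plus 110 s post-stimulus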
hERG protect = hERG rescue from dofetilide block, primary screen, cell-based, CHO-hERG, FluxOR thallium flux, dofetilide IC70. Voltage-gated inwardly rectifying potassium channel KCNH2 (Homo sapiens), Q12809. activation (rescue from dofetilide block), less the hit threshold, % at 10 µM. actives 0.51% (n = 310,000). AID 1511, 2009. dofetilide IC70 present;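 active = activation above the mean of controls blocked by dofetilide plus 5 SD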;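 note: thallium influx through hERG after potassium depolarization seen as dye fluorescence rise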
KCNQ1 block = inhibitors of human KCNQ1 channel, primary screen, cell-based, thallium flux, high-throughput. B-score at 10 µM. actives 1.3% (n = 310,000). CHO-K1 KCNQ1, FluxOR thallium flux fluorescence; hits give high values;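 active = compounds whose thallium flux B-score, printed positive for inhibition, exceeds three library SD while starting fluorescence stays within three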;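 note: channel opened by potassium depolarization with thallium stimulus after 20 min compound exposure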
KCNK3 inh = human KCNK3 channel inhibitors, primary screen, CHO cells, FluxOR thallium flux, B-score | Potassium channel subfamily K member 3 (Homo sapiens), O14649 | FluxOR fluorescence; hits give low values | B-score at 10 µM | actives 0.84% (n = 340,000) | AID 602410, 2012;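 active = B-score under library mean minus 4 SD, starting fluorescence ratio at most library mean plus 5 SD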;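 note: more negative B-score means stronger inhibition of thallium flux through KCNK3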
Numbers without * were called inactive.

How did CCOC(=O)c1sc(NC(=O)CCN2CCN(C)CC2)c(C(=O)OCC)c1C do in these assays?
Kir21 inh: -5.5*; KCNK9 block: inactive; KCNQ1 pot: inactive; hERG protect: -10; KCNQ1 block: inactive; KCNK3 inh: inactive

How did COc1ccc(/C=N/n2c(C)cc(C)c(C(N)=O)c2=O)cc1 do in these assays?
Kir21 inh: 1.9; KCNK9 block: inactive; KCNQ1 pot: inactive; hERG protect: 6.5*; KCNQ1 block: inactive; KCNK3 inh: inactive

Results for CSc1ccc2c(c1)C(N1CCN(C)CC1)Cc1ccccc1S2 (centres undefined) ?
Kir21 inh: -7.9*; KCNK9 block: inactive; KCNQ1 pot: inactive; hERG protect: -25; KCNQ1 block: inactive; KCNK3 inh: inactive

How did CCOC(=O)C1=C(COC(=O)C2CC(=O)N(CCc3ccccc3)C2)NC(=O)NC1C (centres undefined) do in these assays?
KCNK3 inh: inactive

How did COc1ccc(C=O)cc1COc1ccc(Cl)cc1[N+](=O)[O-] do in these assays?
Kir21 inh: 0.8; KCNK9 block: inactive; KCNQ1 pot: inactive; hERG protect: -4; KCNQ1 block: inactive; KCNK3 inh: inactive

Results for N#CC1=C(N)Oc2ccc3ccccc3c2C1c1cccnc1 (centres undefined) ?
Kir21 inh: 1.5; KCNK9 block: inactive; KCNQ1 pot: inactive; hERG protect: 4.9*; KCNQ1 block: inactive; KCNK3 inh: inactive

Results for O=C(Nc1ccc(S(=O)(=O)N2CCCC2)cc1)C1CC(=O)N(CCc2ccc(F)cc2)C1 (centres undefined) ?
KCNK3 inh: inactive

How did C/C(=N\NC(=O)CNC(=O)c1cccs1)c1ccc(Cl)c(Cl)c1 do in these assays?
Kir21 inh: 0.45; KCNK9 block: inactive; KCNQ1 pot: inactive; hERG protect: -9; KCNQ1 block: inactive; KCNK3 inh: inactive

What do the screens show for `CCCCN(CCCC)C(=O)c1cc(Cl)ccc1[N+](=O)[O-]`?
Kir21 inh: -7*; KCNK9 block: inactive; KCNQ1 pot: inactive; hERG protect: -11; KCNQ1 block: inactive; KCNK3 inh: inactive

What do the screens show for `CCOC(=O)C1=C(C)N=C2SCCC(=O)N2C1c1cccs1` (centres undefined)?
Kir21 inh: -0.05; KCNK9 block: inactive; KCNQ1 pot: inactive; hERG protect: -1; KCNQ1 block: inactive; KCNK3 inh: inactive

How did CCOC(=O)C(CSCC(=O)c1ccc(Cl)cc1)NC(=O)OC(C)(C)C (centres undefined) do in these assays?
Kir21 inh: -5.7*; KCNK9 block: inactive; KCNQ1 pot: inactive; hERG protect: -8; KCNQ1 block: inactive; KCNK3 inh: inactive

What do the screens show for `CCc1cc(/C(Cc2ccccn2)=N\O)c(O)cc1O`?
Kir21 inh: -5.6*; KCNK9 block: inactive; KCNQ1 pot: inactive; hERG protect: -8; KCNQ1 block: inactive; KCNK3 inh: inactive

Results for CN(C)c1ccc(C=c2c3ccccc3n3c2cc(-c2ccc(Cl)cc2)[n+]3C)cc1 ?
KCNK3 inh: -12*

What do the screens show for `O=[N+]([O-])c1ccccc1NC1CCN(Cc2ccccc2)CC1`?
Kir21 inh: -7*; KCNK9 block: inactive; KCNQ1 pot: inactive; hERG protect: 3; KCNQ1 block: inactive; KCNK3 inh: inactive

Results for O=C(NCC(c1ccco1)N1CCN(c2ccccc2F)CC1)c1ccco1 (centres undefined) ?
Kir21 inh: 0.75; KCNK9 block: inactive; KCNQ1 pot: inactive; hERG protect: -11; KCNQ1 block: inactive; KCNK3 inh: inactive

Results for Cc1noc(C)c1COc1ccccc1C(=O)N(C)Cc1ccc(C(C)(C)C)cc1 ?
KCNK3 inh: inactive

How did Fc1ccc(-c2nc3ccccc3[nH]2)cc1 do in these assays?
Kir21 inh: -0.07; KCNK9 block: inactive; KCNQ1 pot: inactive; hERG protect: -10; KCNQ1 block: inactive; KCNK3 inh: inactive

How did NC(N)=N/N=C/c1ccc(OCc2ccccc2)c(OCc2ccccc2)c1 do in these assays?
Kir21 inh: 0; KCNK9 block: inactive; KCNQ1 pot: inactive; hERG protect: -18; KCNQ1 block: 6*; KCNK3 inh: inactive

How did N#CCc1ccccc1C(=O)OCC(=O)N(Cc1ccccc1)Cc1ccccc1 do in these assays?
KCNK3 inh: -9.4*

How did CCOC(=O)c1c(C)[nH]c(C(=O)OCC(=O)Nc2sccc2C(N)=O)c1C do in these assays?
Kir21 inh: 0.19; KCNK9 block: inactive; KCNQ1 pot: inactive; hERG protect: -26; KCNQ1 block: inactive; KCNK3 inh: inactive

Results for CN(CC(=O)Nc1ccccc1Br)C(=O)COc1cccc2c1OC(C)(C)C2 ?
Kir21 inh: -0.85; KCNK9 block: inactive; KCNQ1 pot: inactive; hERG protect: -11; KCNQ1 block: inactive; KCNK3 inh: inactive

Results for Cc1ccc(/C=N/NC(=O)c2nnn(-c3nonc3N)c2CSc2ccc(Cl)cc2)o1 ?
Kir21 inh: 2.9; KCNK9 block: inactive; KCNQ1 pot: inactive; hERG protect: -4; KCNQ1 block: inactive; KCNK3 inh: inactive

Results for CCN(C/C=C/c1ccccc1OC)Cc1ccccc1 ?
Kir21 inh: -4.8*; KCNK9 block: inactive; KCNQ1 pot: inactive; hERG protect: 1; KCNQ1 block: inactive; KCNK3 inh: inactive

What do the screens show for `Cc1ccccc1NC(=S)N(CCc1c(C)[nH]c2ccc(F)cc12)Cc1cccnc1`?
Kir21 inh: 0.72; KCNK9 block: inactive; KCNQ1 pot: inactive; hERG protect: -13; KCNQ1 block: inactive; KCNK3 inh: inactive

How did Cc1cc(C(=O)Nc2sc3c(c2C#N)CCC(C)C3)no1 (centres undefined) do in these assays?
Kir21 inh: -0.29; KCNK9 block: inactive; KCNQ1 pot: inactive; hERG protect: -7; KCNQ1 block: inactive; KCNK3 inh: inactive

Screens: PubChem BioAssay, Johns Hopkins Ion Channel Center
